# Reference: ChEMBL document CHEMBL1154044, “5-Nitro-2-furyl derivative actives against Trypanosoma cruzi: preliminary in vivo studies” (Eur J Med Chem, 2009)
# Active and inactive are the calls of the source. No cut-off for these calls is given here.
# Assays:
# Mus musculus [1] = assay: Toxicity in CD1 mouse intestine at 450 mg/kg, po after 3 days by histological study; assay type: organism-based; set-up: dose 450 mg/kg, route oral; details: in vivo, 72 h
# How it was run: (§1)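 Healthy female CD1 mice (20–22 g), 5–7 per group, given a single oral (intragastric) or i.p. dose in saline:Tween 80 (4:1) vehicle. Sacrificed on day 3 after ether anaesthesia. Organs fixed in 10% aqueous formalin for histology. Scored against untreated animals from no change to +++ (many changes).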
# Mus musculus [2] = assay: Toxicity in CD1 mouse heart at 300 mg/kg, ip after 3 days by histological study; assay type: organism-based; set-up: dose 300 mg/kg, route intraperitoneal; details: in vivo, 72 h; how it was run: as §1
# Mus musculus [3] = assay: Toxicity in CD1 mouse assessed as survival at 300 mg/kg, ip after 3 days; assay type: organism-based; set-up: dose 300 mg/kg, route intraperitoneal; details: in vivo, 72 h
# How it was run: (§2)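 Healthy 2-month-old female CD1 mice (20–22 g), groups of 5–7, given one oral dose by intragastric syringe or one i.p. injection. Compound suspended in saline:Tween 80 (4:1) with sonication just before dosing; vehicle-treated controls included. Weighed and observed daily over 3 days for skin, physical aspect, activity and faeces; survival recorded at day 3.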
# Mus musculus [4] = assay: Toxicity in CD1 mouse assessed as survival at 450 mg/kg, po after 3 days; assay type: organism-based; set-up: dose 450 mg/kg, route oral; details: in vivo, 72 h; how it was run: as §2
# Mus musculus [5] = assay: Toxicity in CD1 mouse intestine at 300 mg/kg, ip after 3 days by histological study; assay type: organism-based; set-up: dose 300 mg/kg, route intraperitoneal; details: in vivo, 72 h; how it was run: as §1
# Trypanosoma cruzi [6] = assay: Antitrypanosomal activity against Trypanosoma cruzi infected in po dosed CD1 mouse assessed as prevention of inflammatory infiltrates in heart administered daily for 14 days measured on day 45; assay type: functional, organism-based
# How it was run: (§3)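 T. cruzi, a Uruguayan patient isolate, was inoculated intradermally into 2-month-old female CD1 mice (20–22 g). Dosing began on day 15 after parasitaemia was observed. Drugs were suspended in saline:Tween 80 (4:1) and given by intragastric syringe once daily for 14 days, with untreated controls. On day 45 after treatment start, heart and muscle sections were scored by two independent observers for amastigotes and inflammatory infiltrates. Groups had 5–7 mice.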
# Mus musculus [7] = assay: Toxicity in CD1 mouse brain at 300 mg/kg, ip after 3 days by histological study; assay type: organism-based; set-up: dose 300 mg/kg, route intraperitoneal; details: in vivo, 72 h; how it was run: as §1
# Trypanosoma cruzi [8] = assay: Antitrypanosomal activity against Trypanosoma cruzi infected in po dosed CD1 mouse assessed as prevention of amastigote nest in heart administered daily for 14 days measured on day 45; assay type: functional, organism-based; how it was run: as §3
# Mus musculus [9] = assay: Toxicity in CD1 mouse assessed as decrease in weight respect to day zero at 300 mg/kg, po after 3 days; assay type: organism-based; set-up: dose 300 mg/kg, route oral; scale not given: the % may be the effect or the level left; details: in vivo, 72 h
# How it was run: (§4)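 Healthy 2-month-old female CD1 mice (20–22 g, 5–7 per group) received one dose. Oral doses of 450 or 300 mg/kg were given by intragastric syringe; i.p. doses of 300 or 150 mg/kg by injection. Drugs were suspended in saline:Tween 80 (4:1), and a vehicle-only control was included. Mice were weighed and observed daily for 3 days. Weight change is expressed as percent relative to day zero.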
# Mus musculus [10] = assay: Toxicity in CD1 mouse lung at 450 mg/kg, po after 3 days by histological study; assay type: organism-based; set-up: dose 450 mg/kg, route oral; details: in vivo, 72 h; how it was run: as §1
# Mus musculus [11] = assay: Toxicity in CD1 mouse assessed as decrease in weight respect to day zero at 450 mg/kg, po after 3 days; assay type: organism-based; set-up: dose 450 mg/kg, route oral; scale not given: the % may be the effect or the level left; details: in vivo, 72 h; how it was run: as §4
# Trypanosoma cruzi [12] = assay: Growth inhibition of Trypanosoma cruzi Tulahuen 2 epimastigote at 5 uM after 5 days; assay type: functional; details: Trypanosoma cruzi, Tulahuen 2, 120 h; read-out: GI
# Mus musculus [13] = assay: Toxicity in CD1 mouse kidney at 450 mg/kg, po after 3 days by histological study; assay type: organism-based; set-up: dose 450 mg/kg, route oral; details: in vivo, 72 h; how it was run: as §1
# Mus musculus [14] = assay: Toxicity in CD1 mouse brain at 450 mg/kg, po after 3 days by histological study; assay type: organism-based; set-up: dose 450 mg/kg, route oral; details: in vivo, 72 h; how it was run: as §1
# Mus musculus [15] = assay: Toxicity in CD1 mouse liver at 300 mg/kg, ip after 3 days by histological study; assay type: organism-based; set-up: dose 300 mg/kg, route intraperitoneal; details: in vivo, 72 h; how it was run: as §1
# Mus musculus [16] = assay: Toxicity in CD1 mouse assessed as decrease in weight respect to day zero at 150 mg/kg, ip after 3 days; assay type: organism-based; set-up: dose 150 mg/kg, route intraperitoneal; scale not given: the % may be the effect or the level left; details: in vivo, 72 h; how it was run: as §4
# Mus musculus [17] = assay: Toxicity in CD1 mouse liver at 450 mg/kg, po after 3 days by histological study; assay type: organism-based; set-up: dose 450 mg/kg, route oral; details: in vivo, 72 h; how it was run: as §1
# Mus musculus [18] = assay: Toxicity in CD1 mouse lung at 300 mg/kg, ip after 3 days by histological study; assay type: organism-based; set-up: dose 300 mg/kg, route intraperitoneal; details: in vivo, 72 h; how it was run: as §1
# Mus musculus [19] = assay: Toxicity in CD1 mouse assessed as survival at 300 mg/kg, po after 3 days; assay type: organism-based; set-up: dose 300 mg/kg, route oral; details: in vivo, 72 h; how it was run: as §2
# Mus musculus [20] = assay: Toxicity in CD1 mouse heart at 450 mg/kg, po after 3 days by histological study; assay type: organism-based; set-up: dose 450 mg/kg, route oral; details: in vivo, 72 h; how it was run: as §1
# Mus musculus [21] = assay: Toxicity in CD1 mouse kidney at 300 mg/kg, ip after 3 days by histological study; assay type: organism-based; set-up: dose 300 mg/kg, route intraperitoneal; details: in vivo, 72 h; how it was run: as §1
# Mus musculus [22] = assay: Toxicity in CD1 mouse assessed as survival at 150 mg/kg, ip after 3 days; assay type: organism-based; set-up: dose 150 mg/kg, route intraperitoneal; details: in vivo, 72 h; how it was run: as §2
# Mus musculus [23] = assay: Toxicity in CD1 mouse assessed as glutamic-oxalacetate transaminase level at 300 mg/kg, ip after 3 days; assay type: organism-based; set-up: dose 300 mg/kg, route intraperitoneal; details: in vivo, 72 h
# How it was run: (§5)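 Healthy female CD1 mice (5–7 per group) received a single oral dose of 450 mg/kg or an i.p. dose of 300 mg/kg, with vehicle controls. On day 3 they were sacrificed under ether anaesthesia. Blood was drawn from the subclavian artery and kept at 0 °C in EDTA or heparin. Leukocytes, haemoglobin, haematocrit, GPT and GOT were measured within 24 h and compared with normal ranges.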
# Mus musculus [24] = assay: Toxicity in CD1 mouse assessed as haemoglobin level at 450 mg/kg, po after 3 days; assay type: organism-based; set-up: dose 450 mg/kg, route oral; details: in vivo, 72 h; how it was run: as §5
# Mus musculus [25] = assay: Toxicity in CD1 mouse assessed as increase in weight respect to day zero at 300 mg/kg, ip after 3 days; assay type: organism-based; set-up: dose 300 mg/kg, route intraperitoneal; details: in vivo, 72 h; how it was run: as §4
# Mus musculus [26] = assay: Toxicity in CD1 mouse assessed as glutamic-oxalacetate transaminase level at 450 mg/kg, po after 3 days; assay type: organism-based; set-up: dose 450 mg/kg, route oral; details: in vivo, 72 h; how it was run: as §5
# Mus musculus [27] = assay: Toxicity in CD1 mouse assessed as glutamic-pyruvate transaminase level at 450 mg/kg, po after 3 days; assay type: organism-based; set-up: dose 450 mg/kg, route oral; details: in vivo, 72 h; how it was run: as §5
# Mus musculus [28] = assay: Toxicity in CD1 mouse assessed as glutamic-pyruvate transaminase level at 300 mg/kg, ip after 3 days; assay type: organism-based; set-up: dose 300 mg/kg, route intraperitoneal; details: in vivo, 72 h; how it was run: as §5
# Mus musculus [29] = assay: Toxicity in CD1 mouse assessed as increase in weight respect to day zero at 450 mg/kg, po after 3 days; details: in vivo, 72 h
# Mus musculus [30] = assay: Toxicity in CD1 mouse assessed as haemoglobin level at 300 mg/kg, ip after 3 days; assay type: organism-based; set-up: dose 300 mg/kg, route intraperitoneal; details: in vivo, 72 h; how it was run: as §5
# Mus musculus [31] = assay: Toxicity in CD1 mouse assessed as leukocyte level at 300 mg/kg, ip after 3 days; assay type: organism-based; set-up: dose 300 mg/kg, route intraperitoneal; details: in vivo, 72 h; how it was run: as §5
# Mus musculus [32] = assay: Toxicity in CD1 mouse assessed as leukocyte level at 450 mg/kg, po after 3 days; assay type: organism-based; set-up: dose 450 mg/kg, route oral; details: in vivo, 72 h; how it was run: as §5
# Mus musculus [33] = assay: Toxicity in CD1 mouse assessed as hematocrite level at 450 mg/kg, po after 3 days; assay type: organism-based; set-up: dose 450 mg/kg, route oral; details: in vivo, 72 h; how it was run: as §5
SMILES,Activity (Mus musculus [1]),Activity (Mus musculus [2]),Activity (Mus musculus [3]),Activity (Mus musculus [4]),Activity (Mus musculus [5]),Activity (Mus musculus [7]),Activity (Mus musculus [10]),Activity (Mus musculus [11]) [%],inhibition of growth at 5 µM (Trypanosoma cruzi [12]) [%],Activity (Mus musculus [13]),Activity (Mus musculus [14]),Activity (Mus musculus [15]),Activity (Mus musculus [17]),Activity (Mus musculus [18]),Activity (Mus musculus [20]),Activity (Mus musculus [21]),Activity (Mus musculus [23]) [IU/L],Activity (Mus musculus [24]) [g/dL],Activity (Mus musculus [25]) [%],Activity (Mus musculus [26]) [IU/L],other results
COCCNC(=O)N/N=C/c1ccc([N+](=O)[O-])o1,Non-toxic,Non-toxic,Toxic,Non-toxic,Non-toxic,Non-toxic,Non-toxic,0,20,Toxic,Non-toxic,Toxic,Toxic,Non-toxic,Non-toxic,Non-toxic,–,–,–,–,Activity (Trypanosoma cruzi [6]): Active; Activity (Trypanosoma cruzi [8]): Active; Activity (Mus musculus [9]): 0%; Activity (Mus musculus [16]): 1%; Activity (Mus musculus [19]): Non-toxic; Activity (Mus musculus [22]): Non-toxic
CCCCCCCCOC(=O)N/N=C/C=C/c1ccc([N+](=O)[O-])o1,Non-toxic,Non-toxic,–,Non-toxic,Non-toxic,Non-toxic,Non-toxic,–,92,Toxic,Non-toxic,Toxic,Toxic,Non-toxic,Non-toxic,Non-toxic,57,13.9,1,84,Activity (Mus musculus [27]): 70.2 IU/L; Activity (Mus musculus [28]): 50.7 IU/L; Activity (Mus musculus [29]): 2%; Activity (Mus musculus [30]): 13.4 g/dL; Activity (Mus musculus [31]): 10600 µL⁻¹; Activity (Mus musculus [32]): 7750 µL⁻¹
CCCCCCNC(=O)/C=C/c1ccc([N+](=O)[O-])o1,Non-toxic,Toxic,Non-toxic,Non-toxic,Non-toxic,Non-toxic,Toxic,0,82,Non-toxic,Non-toxic,Toxic,Toxic,Toxic,Toxic,Non-toxic,129,11.5,2,69.8,Activity (Mus musculus [27]): 22.7 IU/L; Activity (Mus musculus [33]): 30.4%; Activity (Mus musculus [28]): 52.8 IU/L; Activity (Mus musculus [30]): 11.3 g/dL; Activity (Mus musculus [31]): 12100 µL⁻¹; Activity (Mus musculus [32]): 86000 µL⁻¹
